For nine compounds, fold change (FC), EC50 and Emax results are on record in ChEMBL document CHEMBL4190271, “Semisynthesis and Kappa-Opioid Receptor Activity of Derivatives of Columbin, a Furanolactone Diterpene” (J Nat Prod, 2017).

The term EC50 denotes the midpoint of the concentration-response curve. A word on the Emax: it is the size of the effect at its maximum, as opposed to the concentration needed.

Holding throughout (format): functional, cell-based
Assay [1] addresses T1, Kappa-type opioid receptor (Homo sapiens, UniProt P41145). In words: Agonist activity at human kappa-type opioid receptor expressed in CHO-K1 cells assessed as inhibition of forskolin-induced cAMP accumulation after 30 mins by luminescence-based assay relative to columbin. For orientation: cAMP levels reflect the balance of adenylyl cyclase and phosphodiesterase activity.

The target of assay [2] is T1, Kappa-type opioid receptor. In words: Agonist activity at human kappa-type opioid receptor expressed in CHO-K1 cells assessed as inhibition of forskolin-induced cAMP accumulation after 30 mins by luminescence-based assay. In short, it runs like this: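 CHO-K1 cells stably expressing human κ-opioid receptor, tested in a HitHunter cAMP assay for inhibition of forskolin-induced cAMP accumulation, run per the manufacturer's directions. Compounds were tested up to 50 μM. Emax is expressed relative to salvinorin A, set at 100%. EC50 and Emax are given as means ± SEM of at least 2 independent experiments, each run in triplicate.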

Assay [3] addresses T1, Kappa-type opioid receptor. In words: Agonist activity at human kappa-type opioid receptor expressed in CHO-K1 cells assessed as inhibition of forskolin-induced cAMP accumulation up to 50 uM after 30 mins by luminescence-based assay. In short, it runs like this: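 CHO-K1 cells stably expressing human κ-opioid receptor; HitHunter cAMP assay, run per the kit directions, measuring inhibition of forskolin-induced cAMP accumulation. Compounds tested up to 50 μM. Reference agonist sets E_max = 100%. EC₅₀ and E_max given as means ± standard error of the mean from n ≥ 2 independent experiments, each in triplicate.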

T1 sequence (P41145 whole entry): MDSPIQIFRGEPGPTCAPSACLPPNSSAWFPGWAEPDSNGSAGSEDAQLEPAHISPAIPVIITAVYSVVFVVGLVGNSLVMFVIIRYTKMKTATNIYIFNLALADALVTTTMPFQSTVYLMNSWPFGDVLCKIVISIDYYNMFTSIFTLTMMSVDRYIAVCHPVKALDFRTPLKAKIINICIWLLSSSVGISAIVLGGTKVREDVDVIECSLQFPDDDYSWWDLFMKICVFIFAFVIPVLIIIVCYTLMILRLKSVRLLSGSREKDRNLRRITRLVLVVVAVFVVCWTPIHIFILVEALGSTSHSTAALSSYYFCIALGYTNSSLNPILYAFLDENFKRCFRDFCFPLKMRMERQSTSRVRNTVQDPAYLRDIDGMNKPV

Take `C[C@@]12C[C@H](c3ccoc3)OC(=O)[C@@H]1CC[C@]1(C)[C@H]2[C@H]2C=C[C@]1(OC(=O)/C=C/c1ccccc1)C(=O)O2`: the fold change (FC) in assay [1] is above 8.3. Further, in assay [2], the EC50 stood at 6 µM and the Emax was found to be 100%.

With `C[C@@]12C[C@H](c3ccoc3Br)OC(=O)[C@@H]1CC[C@]1(C)[C@H]2[C@H]2C=C[C@]1(O)C(=O)O2`, the Emax in assay [3] amounted to 0%. For the same compound, in assay [2], the EC50 is above 50 µM.

In the case of `C[C@@]12C[C@H](c3ccoc3)OC(=O)[C@@H]1CC[C@]1(C)[C@H]2[C@@H]2OC(=O)[C@@]1(O)[C@H](O)[C@@H]2O`, in assay [1], the fold change (FC) is above 3.1. In addition, in assay [2], the EC50 was determined as 16 µM and the Emax amounted to 100%.

Take `C[C@@]12C[C@H](c3ccoc3)OC(=O)[C@@H]1CC[C@]1(C)[C@H]2[C@H]2CC[C@]1(O)C(=O)O2`: the fold change (FC) in assay [1] was above 25. Besides, in assay [2], the half-maximal effective concentration (EC50) was found to be 2 µM and the Emax was determined as 100%.

With `COCO[C@@]12C=C[C@@H](OC1=O)[C@H]1[C@]3(C)C[C@H](c4ccoc4)OC(=O)[C@@H]3CC[C@]12C`, the fold change (FC) in assay [1] is above 4.2. Moreover, in assay [2], the EC50 worked out at 12 µM and the Emax is 100%.

`C[C@@]12C[C@H](c3ccoc3Br)OC(=O)[C@@H]1CC[C@]1(C)[C@H]2[C@@H]2OC(=O)[C@@]1(O)[C@@H](Br)[C@@H]2Br`: in assay [3], the Emax was determined as 0%. Further, the EC50 in assay [2] is above 50 µM.

On to `CC(=O)O[C@@H]1[C@H]2OC(=O)[C@@](O)([C@@H]1OC(C)=O)[C@]1(C)CC[C@H]3C(=O)O[C@@H](c4ccoc4)C[C@@]3(C)[C@H]21`, for which the Emax in assay [3] is 0%. The EC50 in assay [2] was above 50 µM.

For `C[C@@]12C[C@H](c3ccoc3)OC(=O)[C@@H]1CC[C@]1(C)[C@H]2[C@H]2C=C[C@]1(O)C(=O)O2`, the Emax in assay [3] stood at 0%. Besides, the EC50 in assay [2] was above 50 µM.

For `CC(=O)O[C@@]12C=C[C@@H](OC1=O)[C@H]1[C@]3(C)C[C@H](c4ccoc4)OC(=O)[C@@H]3CC[C@]12C`, the fold change (FC) in assay [1] is above 6.3. Besides, in assay [2], the EC50 was determined as 8 µM and the Emax came out at 100%.
